Laboratory results reported in paper PMC10012268 (ACS Infectious Diseases, 2023).
“And” between values parts separate entries of the source, which are not always exact repeats. Equal values may be shown once.

Legend:
Pf Dd2 parental line = assay: 3H-hypoxanthine 72 h assay, Dd2 parental line; assay type: cell-based; details: Plasmodium falciparum, DD2, read-out: Pf Dd2 EC50, Dd2 parental line, 3H-hypoxanthine 72 h; average of two experiments
[1] = test system: Pf Dd2 expressing ScDHODH; assay: ScDHODH asexual-stage assay; assay type: cell-based; details: Plasmodium falciparum, DD2, 72 h, read-out: Dd2 ScDHODH EC50
In short: (§1)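 Parasites were sorbitol-synchronised one cycle before setup. Ring stages at 0.5% parasitemia and 2% hematocrit were plated onto twofold compound dilutions and incubated at 37 °C for 72 h. Cells were fixed in 0.25% glutaraldehyde (RT, 30 min), stained with 2.5× SYBR Green (37 °C, 30 min) and counted by flow cytometry. EC50 is the average of three independent experiments.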

[2] = test system: Pf SB1-A6 strain with a CNV (∼2-fold) and a C276F mutation in DHODH; assay: SB1-A6 asexual-stage assay; assay type: cell-based; details: Plasmodium falciparum, 72 h, read-out: SB1-A6 EC50
In short: as §1

[3] = test system: P. berghei ANKA parasites expressing GFP; assay: Peter's 4 day P. berghei mouse model; assay type: in vivo; details: for % parasitemia: average for four mice on day 4; for % reduction in parasitemia: versus the vehicle control, four mice, day 4
In short: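 Swiss mice (four per group) were infected IV with 1 × 10^7 P. berghei ANKA GFPcon-infected erythrocytes from donor mice. Dosing was oral once daily for 4 days, starting 2 h post-infection: test compound at 20 mg/kg in 20% DMSO/60% propylene glycol/20% water, or chloroquine at 10 mg/kg in water. Day-4 parasitemia was measured as GFP+ cells per 100,000 events and by Giemsa smears, with reduction calculated against vehicle.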

[4] = test system: P. falciparum 3D7 parasites; assay: P. falciparum 3D7 asexual-stage parasite LDH viability assay; assay type: cell-based, Plasmodium falciparum; details: for EC50: Plasmodium falciparum, 3D7, 72 h, read-out: Control compound activity against 3D7 parasites, EC50, 3D7, LDH assay, 72 h, value (SD)
NF54 = assay: 3H-hypoxanthine 72 h assay, NF54; assay type: cell-based; details: Plasmodium falciparum, NF54, read-out: Pf multidrug-resistant strain EC50 NF54
[5] = test system: P. falciparum NF54 female gametes; assay: Dual gamete formation assay; assay type: cell-based; details: Plasmodium falciparum, NF54, read-out: female gamete EC50
In short: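 Stage V NF54 gametocyte cultures with >0.2% exflagellation were diluted to 12.5 million cells/mL in gametocyte medium containing 10% human serum and no Albumax. They were dispensed warm (625,000 cells/well) onto the test compound. After ookinete medium was added, plates went to 4 °C for 4 min and then 28 °C for 5 min, followed by 24 h at 28 °C in the dark. Female gametes (Pfs25) were scored from one fluorescence image per well.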

LogD at pH 7.4 = assay type: physicochemical; details: 1-octanol/phosphate-buffered saline (1:1, v/v)
[6] = test system: mitochondrial electron transport chain of P. falciparum 3D7 asexual parasites; assay: ETC biosensor / oxygen consumption rate; assay type: cell-based, Plasmodium falciparum; details: for effect on malate-dependent oxygen consumption rate (OCR): compounds at 5 μM, malate as the energy source
In short: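 Magnet-purified trophozoite-infected RBCs were saponin-released (0.05%, 37 °C, 3 min) and washed. Parasites were suspended in MAS buffer with 25 mM malate and 0.002% digitonin and seeded at 5 × 10^6 per Cell-Tak-coated well (800g, 10 min). Seahorse XFe96 OCR was read at baseline, after test compound (5 μM final), after TMPD (0.2 mM) with ascorbate (2 mM), then after NaN3 (10 mM). Each cycle was 20 s mix, 1 min wait, 2.5 min measure.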

[7] = Liver microsome stability, mouse; assay type: in vitro ADME; details: pooled mouse liver microsomes
In short: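 Test compound (1 μM, phosphate buffer) was incubated with pooled mouse liver microsomes (0.5 mg/mL) at 37 °C, with and without an NADPH regeneration system, sampling at 0, 5, 20, 30, 45 and 60 min. Run in duplicate.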

[8] = test system: Pf Dd2 strain with an I22L mutation in the Qi site cyt b; assay: 3H-hypoxanthine 72 h assay, Dd2 cyt b; assay type: cell-based, Plasmodium falciparum
In short: (§2)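 Asexual blood-stage parasites in hypoxanthine-free RPMI 1640 with HEPES, NaHCO3, neomycin (100 μg/mL) and Albumax II (5 g/L). Infected blood (0.3% parasitemia, 2.5% hematocrit) was exposed to a 10-point serial dilution at 37 °C under 93% N2/4% CO2/3% O2. After 48 h, [3H]-hypoxanthine (0.5 μCi/well) was added for 24 h more. Scintillation cpm were normalised to untreated controls, and logit regression gave values as means of two experiments.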

HepG2 = HepG2 host cell viability in the liver stage panel; assay type: cell-based; details: Homo sapiens, HepG2, 48 h, read-out: HepG2 EC50 (liver stage)
[9] = test system: drug-resistant P. falciparum strains; assay: Profiling against a selection of multidrug-resistant parasites; assay type: cell-based, Plasmodium falciparum
In short: as §2

P. berghei EEFs = assay: Exoerythrocytic stage assay; assay type: cell-based; details: Plasmodium berghei, 48 h, read-out: Pb liver stage EEFs EC50 (SD)
K1 = assay: 3H-hypoxanthine 72 h assay, K1; assay type: cell-based; details: Plasmodium falciparum, K1, read-out: Pf multidrug-resistant strain EC50 K1
RF12 = assay: 3H-hypoxanthine 72 h assay, RF12; assay type: cell-based; details: Plasmodium falciparum, read-out: Pf multidrug-resistant strain EC50 RF12
[10] = Hepatocyte stability, rat; assay type: in vitro ADME; details: pooled rat hepatocytes
In short: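 Test compound (1 μM) in Krebs–Henseleit buffer was incubated with pooled rat hepatocytes (1 × 10^6 cells/mL) at 37 °C, 5% CO2, with samples from 0 to 90 min. Reactions were quenched with ice-cold acetonitrile and centrifuged, and supernatants were analysed by LC–MS/MS. Half-life and CLint were derived from parent remaining. Run in duplicate.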

[11] = Plasma bioanalysis in the P. berghei mouse model; assay type: in vivo; details: 20 mg/kg oral
In short: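 Blood was sampled from P. berghei-infected mice at 2, 6 and 22 h after the first oral 20 mg/kg dose. Plasma compound concentrations were quantified by LCMS.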

7G8 = assay: 3H-hypoxanthine 72 h assay, 7G8; assay type: cell-based; details: Plasmodium falciparum, 7G8, read-out: Pf multidrug-resistant strain EC50 7G8
[12] = Kinetic aqueous solubility; assay type: physicochemical; details: kinetic in PBS
In short: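 Miniaturised shake flask: test compound (200 μM) in PBS pH 7.4 was shaken at 600 rpm, 25 °C for 2 h, filtered, and the filtrate half-diluted in acetonitrile. Run in duplicate.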

[13] = 3D7 parasite EC50 compared to 17

For O=C1C(O)=C([C@H]2CC[C@H](c3ccc(Cl)cc3)CC2)C(=O)c2ccccc21 [ATQ, atovaquone, reference compound], the EC50 (Pf Dd2 parental line) was 1 nM, the EC50 [1] was greater than 10000 nM and the EC50 [2] was greater than 10000 nM.
For CCN(CC)CCCC(C)Nc1ccnc2cc(Cl)ccc12 (stereo not drawn) [CQ, chloroquine, reference compound], the “% parasitemia” value ([3]; 10 mg/kg) was 0.02%, the “% reduction in parasitemia” value ([3]; 10 mg/kg) was 99.8% and the EC50 [4] was 35 nM.
With CCn1cc(-c2nc(C)no2)c(=O)c2cc(F)c(N3CCC(C)CC3)cc21 [Compound 17, 1-Ethyl-6-fluoro-3-(3-methyl-1,2,4-oxadiazol-5-yl)-7-(4-methyl-1-piperidyl)quinolin-4-one] the EC50 (NF54) was 12 nM, the “% parasitemia” value ([3]; 20 mg/kg p.o. q.d. days 0-3) was 8.1% and the “% reduction in parasitemia” value ([3]; 20 mg/kg p.o. q.d. days 0-3) was 56% and 56.2%. The EC50 [5] was greater than 25000 nM, the “in vitro EC99” value [4] was 0.030 µM and the logD at 2 h (LogD at pH 7.4) was 2.6. For the same molecule, the “OCR upon addition of TMPD” value ([6]; after compound (5 μM), TMPD (cytochrome c electron donor) added) was “rescued”, the “effect on malate-dependent oxygen consumption rate (OCR)” value (“effect” below) [6] was “significantly reduce the OCR” and the microsomal CLint at 1 μM [7] was 16.2 µL/min/mg. The EC50 (Pf Dd2 parental line) was 10 nM, the “difference in sensitivity between the ELQ-300 resistant Dd2 strain and the Dd2 parental strain” value (from here on “difference”) [8] was “no difference in sensitivity” and the EC50 (HepG2) was greater than 50000 nM. For the same molecule, the “potency against each drug-resistant strain compared to the Dd2 and NF54 wild-type parasites” value [9] was “equipotent”, the EC50 (P. berghei EEFs) was less than 1 nM and the EC50 (K1) was 9 nM. For the same molecule, the EC50 [1] was 1700 nM, the EC50 [2] was 1800 nM and the EC50 (RF12) was 6 nM. For the same molecule, the hepatocyte CLint at 1 μM [10] was 53.8 µL/min/1e6 cells, the absorption [11] was “moderate absorption” and the “time for which total plasma concentration exceeds the in vitro EC99” value ([11]; after dose 1) was “approximately 12 h”. The EC50 (7G8) was 9 nM.
With CCn1cc(C(N)=O)c(=O)c2cc(F)c(N3CCC(C)CC3)cc21 [Compound 22, 1-Ethyl-6-fluoro-7-(4-methyl-1-piperidyl)-4-oxo-quinoline-3-carboxamide] the “fold less active/potent than 17” value [4, 13] was “approximately 20 fold”, the “difference” value [8] was “no difference in sensitivity” and the EC50 (HepG2) was greater than 50000 nM. The EC50 (P. berghei EEFs) was 24 nM.
In the case of CCNC(=O)c1cn(CC)c2cc(N3CCC(C)CC3)c(F)cc2c1=O [Compound 23, N,1-Diethyl-6-fluoro-7-(4-methyl-1-piperidyl)-4-oxo-quinoline-3-carboxamide], the “fold less active/potent than 17” value [4, 13] is reported as “approximately 20 fold”.
In the case of CCn1cc(-c2nc(C)no2)c(=O)c2cc(F)c(N3CCN(C(C)=O)CC3)cc21 [Compound 33, 7-(4-Acetylpiperazin-1-yl)-1-ethyl-6-fluoro-3-(3-methyl-1,2,4-oxadiazol-5-yl)quinolin-4-one], the “effect” value [6] is reported as “does not affect the OCR”.
With CCn1cc(-c2nc(C)no2)c(=O)c2cc(F)c(N3CCCC(C)C3)cc21 (stereo not drawn) [Compound 34, 1-Ethyl-6-fluoro-3-(3-methyl-1,2,4-oxadiazol-5-yl)-7-(3-methyl-1-piperidyl)quinolin-4-one] the “fold less active/potent than 17” value [4, 13] was 5 fold.
In the case of CCCC1CCN(c2cc3c(cc2F)c(=O)c(-c2nc(C)no2)cn3CC)CC1 [Compound 38, 1-Ethyl-6-fluoro-3-(3-methyl-1,2,4-oxadiazol-5-yl)-7-(4-propyl-1-piperidyl)quinolin-4-one], the “fold more potent than 17” value [4, 13] is reported as 2 fold.
In the case of CCn1cc(-c2nc(C)no2)c(=O)c2cc(F)c(N3CCC(C(C)C)CC3)cc21 [Compound 39, 1-Ethyl-6-fluoro-7-(4-isopropyl-1-piperidyl)-3-(3-methyl-1,2,4-oxadiazol-5-yl)quinolin-4-one], the “fold less active/potent than 17” value [4, 13] is reported as 2 fold.
For CCn1cc(-c2nc(C)no2)c(=O)c2cc(F)c(N3CCC(c4ccccc4)CC3)cc21 [Compound 40, 1-Ethyl-6-fluoro-3-(3-methyl-1,2,4-oxadiazol-5-yl)-7-(4-phenyl-1-piperidyl)quinolin-4-one], the “fold less active/potent than 17” value [4, 13] was 2 fold.
With CCn1cc(-c2nc(C)no2)c(=O)c2cc(F)c(N3CCC(CN4CCOCC4)CC3)cc21 [Compound 42, 1-Ethyl-6-fluoro-3-(3-methyl-1,2,4-oxadiazol-5-yl)-7-[4-(morpholinomethyl)-1-piperidyl]quinolin-4-one] the “fold less active than the benzyl analog 41” value ([4]; 3D7 parasite EC50 compared to 41) was 30 fold.
For CCOC(=O)c1cn(CC)c2cc(N3CCC(Cc4ccccc4)CC3)c(F)cc2c1=O [Compound 43, Ethyl 7-(4-Benzyl-1-piperidyl)-1-ethyl-6-fluoro-4-oxo-quinoline-3-carboxylate], the EC50 (NF54) was 17 nM, the logD at 2 h (LogD at pH 7.4) was 4.6 and the “aqueous solubility pH 7.4” value [12] was 10.4 μM. For the same molecule, the EC50 (Pf Dd2 parental line) was 15 nM, the “difference” value [8] was “no difference in sensitivity” and the “potency against each drug-resistant strain compared to the Dd2 and NF54 wild-type parasites” value [9] was “equipotent”. It also gave an EC50 (K1) of 14 nM, an EC50 (RF12) of 5 nM and a hepatocyte CLint at 1 μM [10] greater than 92.4 µL/min/1e6 cells. For the same molecule, the EC50 (7G8) was 12 nM.
For O=C(NCCN1CCCC1)c1cc(-c2ccc(CN3CCOCC3)cc2)nc2ccc(F)cc12 [DDD107498], the EC50 (Pf Dd2 parental line) was 0.4 nM.
In the case of Cc1cc(Nc2ccc(S(F)(F)(F)(F)F)cc2)n2nc(C(C)(F)F)nc2n1 [DSM265, reference compound], the “effect” value [6] is reported as “had no effect”, the EC50 (Pf Dd2 parental line) is reported as 24 nM and the EC50 [1] is reported as greater than 10000 nM. It also gave an EC50 [2] greater than 10000 nM.
For CC1(C)c2nc(-c3ccc(F)cc3)c(Nc3ccc(F)cc3)n2CCN1C(=O)CN [KAF156], the EC50 (Pf Dd2 parental line) was 8 nM.
CS(=O)(=O)c1ccc(-c2cnc(N)c(-c3ccc(C(F)(F)F)nc3)c2)cc1 [MMV048] showed an EC50 (Pf Dd2 parental line) of 16 nM.
C[C@H]1[C@H](OC(=O)CCC(=O)O)O[C@@H]2O[C@@]3(C)CC[C@H]4[C@H](C)CC[C@@H]1[C@@]24OO3 [artesunate, reference compound] gave an EC50 [4] of 8 nM.
